Most compounds without a hit are left out; they make up all but 2.2% or so of the library.
PGC1a acetyl inh – lowers PGC1a acetylation signal in U2OS cells; AlphaScreen anti-acetyl-lysine; with virally co-expressed GCN5 acetyltransferase; inhibition, % at 15.6 µM; 350,000 compounds, 0.17% hits;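 active = every replicate shows inhibition of at least 40%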;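 note: 0% = neutral control wells and 100% = positive control wells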
SIRT5 inh – sirtuin-5 (human) deacylase inhibition | Q9NXA8 | Purified SirT5, succinyl-peptide AMC, trypsin-coupled fluorescence | inhibition, % at 15 µM | 330,000 compounds, 1.1% hits | AID 652115; in the data active = inhibition above about 15%
FN deposition inh – fibronectin deposition inhibition. AH1F fibroblasts, Alexa488-fibronectin deposition fluorescence, overnight. inhibition, % at 12.6 µM. 350,000 compounds, 0.086% hits. AID 743247;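 active = mean inhibition across replicates of 30% or more, regardless of how many single replicates reach that level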;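 note: positive control wells lacked labelled fibronectin entirely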
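Measured by – fluorescence 485/525 nm · System – AH1F fibroblast monolayer, labelled fibronectin deposition · Amount – 10000 cells per well · Buffer or medium – serum-reduced DMEM (2% serum) · Doses – single dose, pinned · Also added – fluorescent fibronectin at 24 nM final · Schedule – 1 h cell attachment, overnight exposure to compound and label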
ERAP1 inh – ERAP1 (human) enzyme inhibition | AID 652197 | inhibition, % at 10.7 µM | recombinant ERAP1, Leu-AMC fluorescence, 60 min | Q9NZ08 | 340,000 compounds, 0.15% hits;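 active = mean replicate inhibition of at least 30%, or all replicates individually reaching that 30% level; inactive = mean below 30% and not every replicate reaching it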;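 note: 0% = neutral control wells and 100% = L-leucinethiol positive control wells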
FGF22 binding – shifts melting point of recombinant human FGF22; recombinant FGF22 thermal shift, SYPRO orange fluorescence; percent of sucrose octasulfate shift, DMSO zero; activity (Tm shift, normalised), % at 9.99 µM; 340,000 compounds, 1.5% hits; AID 651658;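 active = mean Tm shift, scaled 0 neutral to 100 positive control, at about 1.3% or above, every replicate too, limit read from the data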
Target sequence (Q9HCT0 whole entry, looked up): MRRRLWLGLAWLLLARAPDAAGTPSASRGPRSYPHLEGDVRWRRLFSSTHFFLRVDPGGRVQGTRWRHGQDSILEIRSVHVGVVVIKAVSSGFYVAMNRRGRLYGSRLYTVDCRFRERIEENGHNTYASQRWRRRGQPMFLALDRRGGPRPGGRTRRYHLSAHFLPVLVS
An asterisk follows results filed as active; . = no result given.

SMILES	PGC1a acetyl inh	SIRT5 inh	FN deposition inh	ERAP1 inh	FGF22 binding
CCC12CN3CC(CC)(CN(C1)C3c1ccc([N+](=O)[O-])o1)C2=O (stereo not given)	4	-2	10	5	43*
Cc1cc(C)nc(/N=C(\N)Nc2ccc(S(=O)(=O)Nc3nccc(C)n3)cc2)n1	-2	0	-15	-5	43*
COc1ccc(-c2noc(CCCC(=O)NC3CCCCC3)n2)cc1OC	-34	-4	-3	-5	0
CCC(=O)N(C)C[C@@H]1Oc2ncc(C#Cc3ccncc3)cc2C(=O)N([C@@H](C)CO)C[C@@H]1C	-5	-1	-3	36*	0
C[C@H](CO)N1C[C@H](C)[C@@H](CN(C)C(=O)NC2CCCCC2)OCCCC[C@H](C)Oc2ccc(NS(=O)(=O)c3cn(C)cn3)cc2C1=O	.	-2	.	3	0
CCc1nnc(NC(=O)c2ccc3nc(CC)c(CC)nc3c2)s1	.	-7	-2	0	43*
CCCCCNC(=O)C(c1cc2ccccc2o1)n1c(=O)c(-c2ccccc2)nc2ccccc21 (stereo not given)	.	19*	0	-1	0
CN1C(=O)c2cc(NC(=O)c3cscn3)ccc2OC[C@H]2O[C@H](CC(=O)NCC3CC3)CC[C@H]21	2	.	-19	.	0
Cc1ccc(S(=O)(=O)Nc2ccc3c(c2)C(=O)N([C@@H](C)CO)C[C@H](C)[C@@H](CN(C)S(=O)(=O)c2ccc(Cl)cc2)OCCCC[C@H](C)O3)cc1	6	.	-7	.	0
C[C@H]1CCCCO[C@H](CN(C)Cc2ccc(Cl)c(Cl)c2)[C@@H](C)CN([C@@H](C)CO)C(=O)c2cc(NS(=O)(=O)c3ccc(F)cc3)ccc2O1	1	15*	3	0	0
C[C@H](CO)N1C[C@H](C)[C@@H](CN(C)C(=O)NC2CCCCC2)Oc2ccc(NS(=O)(=O)c3ccccc3)cc2CC1=O	0	4	.	-3	0
Cc1noc(C)c1S(=O)(=O)Nc1ccc2c(c1)C(=O)N([C@H](C)CO)C[C@H](C)[C@H](CN(C)Cc1ccc(C(F)(F)F)cc1)OCCCC[C@@H](C)O2	4	5	.	0	0
Cc1ccc(S(=O)(=O)N(C)C[C@H]2Oc3cc(C#Cc4ccncc4)ccc3S(=O)(=O)N([C@@H](C)CO)C[C@@H]2C)cc1	37	10	5	0	0
O=C(NC(=S)NCCCN1CCOCC1)c1ccc([N+](=O)[O-])cc1	.	1	-1	-3	43*
C=CCN1C(=O)/C(=C2/Sc3ccc(OC)cc3N2C)SC1=Nc1ccccc1	-7	1	-9	-2	43*
COc1ccc(C[C@H]2CN3C(=NC[C@@H]3Cc3ccc(O)cc3)N2C[C@H](C)NC(=O)CCC2CCCCC2)cc1	-3	31*	-3	-2	0
O=C(Oc1ccccc1C(=O)Oc1ccccc1)c1cccnc1	.	-5	3	7	43*
O=C(O)CC(CCc1ccccc1)OC1OC(CO)C(O)C(O)C1O (stereo not given)	2	3	.	32*	0
O=C(C[C@@H]1CC[C@@H](NC(=O)Nc2ccc(F)cc2)[C@H](CO)O1)NCc1cccc(F)c1	-9	-2	.	0	0
O=C(Cc1ccccn1)N[C@H]1CC[C@H](CCn2cc(-c3cccnc3)nn2)O[C@H]1CO	18	0	.	7	1
C[C@H](CO)N1C[C@H](C)[C@H](CN(C)CC2CCCCC2)OCCCC[C@H](C)Oc2ccc(NC(=O)Nc3cccc4ccccc34)cc2C1=O	-2	5	.	-4	0
O=C(C[C@@H]1CC[C@H]2[C@@H](COC[C@@H](O)CN2Cc2ccncc2)O1)NCc1ccncc1	4	19*	6	1	0
COc1ccc(C(=O)C2CCCN(C(=O)c3cccnc3OC)C2)cc1F (stereo not given)	12	3	.	3	44*
O=C(CNS(=O)(=O)c1ccccc1)NCC(=O)N1CCCCC1	1	15*	-1	-1	0
CC(C)NC(=O)Nc1ccc2c(c1)C(=O)N([C@H](C)CO)C[C@@H](C)[C@H](CN(C)Cc1ccc(Cl)c(Cl)c1)OCCCC[C@@H](C)O2	-15	5	4	4	0
C[C@@H]1CN([C@@H](C)CO)C(=O)Cc2cc(NC(=O)Nc3ccc(F)cc3)ccc2O[C@H]1CN(C)Cc1ccc2c(c1)OCO2	-8	3	-14	0	0
O=C(/C=C/c1cccs1)Nc1ccncc1	.	35*	3	-1	1
COC(=O)c1ccc(NC(=O)CCS(=O)(=O)c2ccc(Br)s2)cc1	-4	.	-2	.	.
COc1ccc(NC(=O)N(C)C[C@@H]2Oc3cc(C#CCC(C)C)ccc3S(=O)(=O)N([C@@H](C)CO)C[C@H]2C)cc1	-1	31*	.	-2	0
Cc1ccc(NS(=O)(=O)c2cccc(C(=O)NCCCn3ccnc3)c2)cc1	.	2	4	1	0

High-throughput results deposited in PubChem BioAssay by Broad Institute.
